Calls of active or inactive are those of the source. No cut-off for these calls is given here. Some results are limits rather than exact numbers.

The target in one assay is Protein smoothened (Mus musculus, UniProt P56726). In words: Antagonist activity at Smo receptor in mouse NIH/3T3 cells harboring GRE-Luc assessed as inhibition of SAG-induced Hh signaling pathway co-incubated with SAG measured after 48 hrs by luciferase reporter gene assay. (In a reporter assay the amount or activity of a reporter protein is the signal.)
Protein smoothened (Mus musculus, UniProt P56726), sequence (P56726 whole entry): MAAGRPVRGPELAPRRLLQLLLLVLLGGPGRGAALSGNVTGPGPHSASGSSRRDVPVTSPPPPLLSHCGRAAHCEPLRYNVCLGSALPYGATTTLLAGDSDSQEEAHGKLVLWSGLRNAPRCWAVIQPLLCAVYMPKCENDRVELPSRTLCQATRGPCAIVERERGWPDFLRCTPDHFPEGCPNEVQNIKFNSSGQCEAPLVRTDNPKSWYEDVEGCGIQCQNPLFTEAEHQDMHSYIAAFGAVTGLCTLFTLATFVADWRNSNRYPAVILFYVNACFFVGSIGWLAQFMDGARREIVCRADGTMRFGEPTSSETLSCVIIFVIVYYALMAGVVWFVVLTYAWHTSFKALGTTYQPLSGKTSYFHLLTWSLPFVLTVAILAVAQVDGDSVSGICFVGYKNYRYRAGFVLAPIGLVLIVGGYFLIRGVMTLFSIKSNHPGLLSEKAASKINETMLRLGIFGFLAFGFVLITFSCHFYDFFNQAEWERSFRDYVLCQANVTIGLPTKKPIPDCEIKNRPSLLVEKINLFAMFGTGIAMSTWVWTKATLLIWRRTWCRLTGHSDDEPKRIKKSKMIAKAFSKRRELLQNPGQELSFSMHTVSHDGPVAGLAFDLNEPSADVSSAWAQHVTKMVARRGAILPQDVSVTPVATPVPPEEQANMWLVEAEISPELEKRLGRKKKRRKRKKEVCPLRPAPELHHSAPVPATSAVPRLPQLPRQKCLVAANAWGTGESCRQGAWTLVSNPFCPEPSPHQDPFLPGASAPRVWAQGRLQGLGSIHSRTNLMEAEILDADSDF
Turning to `O=C(CSc1nnc(CNC(=O)c2cccs2)n1-c1ccccc1)Nc1nc2ccccc2s1`, the IC50 (usually the concentration needed to halve the response being measured) is over 10 µM.

`CN(C(=O)Cn1c(=O)n(CCCC(=O)NCc2ccccc2)c(=O)c2sccc21)c1ccccc1`: the IC50 is over 10 µM.

On to `CCC(Sc1nnc2c(=O)n(-c3ccc(C)c(C)c3)ccn12)C(=O)Nc1ccccc1C` (stereo not given), for which the half-inhibitory concentration (IC50) was over 10 µM.

In the case of `CC1CCN(C(C)CNC(=O)c2ccc3c(c2)NC(=O)C(CS(=O)(=O)Cc2ccc(F)cc2Cl)N3)CC1` (stereo not given), the IC50 is over 10 µM.

Turning to `CC(C)c1ccc(NC(=O)c2cc(S(=O)(=O)N3CCN(c4ccccc4F)CC3)ccc2F)cc1`, the IC50 was over 10 µM.

Consider `COc1cc(F)ccc1S(=O)(=O)NCCNc1nc(-c2ccc(F)cc2)nc2ccccc12`, for which the IC50 is over 10 µM.

Turning to `O=C(Nc1ccc(N2CCN(Cc3ccccc3O)CC2)nc1)c1ccccc1C(F)(F)F`, the IC50 was found to be 2.4 µM.

`CCNC(=O)C1CCN(c2nnc(-n3cccc3CNc3ccc(C)cc3)s2)CC1`: the IC50 stood at 5.2 µM.

With `Cc1ccc(NC(=O)CSc2nc3ccc(NC(=O)c4ccccc4Cl)cc3s2)cc1Cl`, the concentration for half-maximal inhibition (IC50) was over 10 µM.

For the molecule `Cc1ccc(NCc2cccn2-c2nnc(N3CCC(C(=O)NC4CCCC4)CC3)s2)cc1`, the IC50 came out at 0.53 µM.

Take `Cc1ccc(NCc2cccn2-c2nnc(N3CCC(C(=O)NCC(C)C)CC3)s2)cc1`: the concentration for half-maximal inhibition (IC50) was found to be 1.1 µM.

`Cc1ccc(NCc2cccn2-c2nnc(N3CCC(C(=O)NC(C)C)CC3)s2)cc1`: the IC50 is 1.2 µM.

Regarding `Cc1ccc(NCc2cccn2-c2nnc(N3CCC(C(=O)NCC(C)(C)O)CC3)s2)cc1`, the IC50 is 4.3 µM.

Consider `Cc1oc(-c2cccc(Cl)c2)nc1CN1CCC(C(=O)NC2CCCc3ccccc32)CC1` (stereo not given), for which the IC50 was 0.95 µM.

`Cc1c(C(=O)NC2CCCCC2)sc2ncn(CC(=O)Nc3cccc(C(F)(F)F)c3)c(=O)c12`: the IC50 was over 10 µM.

Regarding `CC1Cc2ccccc2N1C(=O)c1ccc(=O)n(CCC(=O)N2CCN(c3ccccc3)CC2)n1` (stereo not given), the IC50 was determined as 3 µM.

Take `CCn1cc(C(=O)O)c(=O)c2cc(F)c(N3CCN(C(=S)NC(=O)Cc4ccc(Cl)cc4)CC3)cc21`: the IC50 was over 10 µM.

Take `Cc1ccc(NCc2cccn2-c2nnc(N3CCC(C(=O)NC4CC4)CC3)s2)cc1`: the concentration for half-maximal inhibition (IC50) is 4.2 µM.

Turning to `Cc1cccc(CNC(=O)Cc2cccc(N(Cc3ccccc3)C(=O)c3ccc(C#N)cc3)c2)c1`, the IC50 is over 10 µM.

With `COc1ccc(-n2nc(C(=O)NCC(=O)Nc3nc4ccccc4s3)c3ccccc3c2=O)cc1`, the IC50 is over 10 µM.

On to `Cc1ccc(NCc2cccn2-c2nnc(N3CCC(C(=O)NC4CCCCC4C)CC3)s2)cn1` (stereo not given), for which the IC50 came to 0.24 µM.

For the molecule `O=C1CC(NC2CCN(c3ccc(C(F)(F)F)cn3)CC2)C(=O)N1c1ccc(F)cc1` (stereo not given), the IC50 was over 10 µM.

For the molecule `COc1ccc2[nH]cc(CCNC(=O)c3ccccc3NC(=O)c3nsc4ccccc34)c2c1`, the IC50 was over 10 µM.

With `O=C(Nc1cccc(N2CCCN(Cc3ccc(F)c(F)c3)C2=O)c1)OCc1ccccc1`, the IC50 was 1.2 µM.

As to `Cc1ccc(NCc2cccn2-c2nnc(N3CCC(C(=O)NCC4CC4)CC3)s2)cc1`, the half-inhibitory concentration (IC50) worked out at 1.7 µM.

`Cc1ccc(-c2cc3c(N4CCC(C(=O)NC(C)c5ccccc5)CC4)nccn3n2)cc1C` (stereo not given): the IC50 is 4.6 µM.

For `COc1cccc2c1OC1(C)CC2NC(=O)N1c1cccc(C(=O)N2CCN(c3ccccc3F)CC2)c1` (stereo not given), the IC50 was over 10 µM.

With `Cc1ccc(NCc2cccn2-c2nnc(N3CCC(C(=O)N4CCCC4)CC3)s2)cc1`, the IC50 came out at 4.3 µM.

`Cc1ccc(NCc2cccn2-c2nnc(N3CCC(C(=O)N4CCC(O)C4)CC3)s2)cc1` (stereo not given): the IC50 was found to be 7.6 µM.

For the molecule `COc1ccc(Cl)cc1NC(=O)c1ccc(-n2nc(OCc3cccc(F)c3)ccc2=O)cc1`, the IC50 was over 10 µM.

For `Cc1ccc(NCc2cccn2-c2nnc(N3CCC(C(=O)NC4CCCCC4C)CC3)s2)nc1` (stereo not given), the half-maximal inhibitory concentration (IC50) was 0.058 µM.

Regarding `Cc1ccc(NCc2cccn2-c2nnc(N3CCC(C(=O)NC4CCCCC4)CC3)s2)cc1`, the IC50 was determined as 0.66 µM.

For the molecule `Cc1ccc(NCc2cccn2-c2nnc(N3CCC(C(=O)NC4CCCCC4C)CC3)s2)cc1` (stereo not given), the IC50 is 0.047 µM.

In the next assay the target is T1, Protein smoothened (Homo sapiens, UniProt Q99835). In words: Displacement of BODIPY-Cyclopamine from human HA-tagged Smo receptor expressed in human U2OS cells at 3 to 1000 nM by DAPI staining based fluorescence microscopic method. It counts as cell-based. The method in brief: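 Puromycin-selected U2OS clone expressing HA-tagged human Smo, seeded 10,000 cells/well in 10% serum DMEM and cultured 48 h at 37 °C. Cells fixed in 4% PFA for 20 min, DAPI (5 µg/mL) for 10 min, PBS washes, then 2 h at room temperature with 100 nM BODIPY-cyclopamine plus serially diluted compound. PBST washes, automated high-content fluorescence imaging, data normalized to GDC-0449. Sigmoidal fit for IC50. Ki by Cheng-Prusoff using probe Kd 255 ± 57 nM.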
T1 sequence (Q99835 whole entry): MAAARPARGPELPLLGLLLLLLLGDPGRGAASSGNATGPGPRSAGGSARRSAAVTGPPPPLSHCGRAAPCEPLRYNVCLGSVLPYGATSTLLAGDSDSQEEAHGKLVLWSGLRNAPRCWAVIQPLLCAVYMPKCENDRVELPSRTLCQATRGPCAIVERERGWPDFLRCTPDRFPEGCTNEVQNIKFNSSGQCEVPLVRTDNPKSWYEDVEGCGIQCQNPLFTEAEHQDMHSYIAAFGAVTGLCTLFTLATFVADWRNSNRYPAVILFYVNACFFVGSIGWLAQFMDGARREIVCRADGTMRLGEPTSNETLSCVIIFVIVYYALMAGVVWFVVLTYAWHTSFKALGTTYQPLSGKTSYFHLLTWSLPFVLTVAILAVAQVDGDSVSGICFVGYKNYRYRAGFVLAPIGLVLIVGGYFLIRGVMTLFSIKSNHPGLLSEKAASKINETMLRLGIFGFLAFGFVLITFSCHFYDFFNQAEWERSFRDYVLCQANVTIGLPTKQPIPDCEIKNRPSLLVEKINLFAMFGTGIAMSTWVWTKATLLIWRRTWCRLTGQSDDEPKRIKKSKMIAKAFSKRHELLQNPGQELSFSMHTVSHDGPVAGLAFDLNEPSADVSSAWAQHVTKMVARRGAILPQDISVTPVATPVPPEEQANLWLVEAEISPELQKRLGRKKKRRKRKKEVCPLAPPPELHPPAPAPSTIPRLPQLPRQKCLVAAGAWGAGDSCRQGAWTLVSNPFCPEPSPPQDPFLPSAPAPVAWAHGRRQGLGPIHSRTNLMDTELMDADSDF
Turning to `Cc1ccc(NCc2cccn2-c2nnc(N3CCC(C(=O)NC4CCCCC4C)CC3)s2)cc1` (stereo not given), the inhibition entry is “Active”.

Another assay deals with T1, Protein smoothened. In words: Antagonist activity at Smo receptor (unknown origin). The format is functional.
For `COc1cc(C(=O)NC(=N)Nc2cccc(NC(=O)c3ccc(-c4ccccc4)cc3)c2)cc(OC)c1OC`, the half-inhibitory concentration (IC50) is 0.01 µM.

The values are drawn from ChEMBL document CHEMBL4152283, “Discovery of potent and novel smoothened antagonists via structure-based virtual screening and biological assays” (Eur J Med Chem, 2018).
